Results from ChEMBL document CHEMBL2150914, “Synthesis and biological evaluation of N-arylbenzo[b]thieno[3,2-d]pyrimidin-4-amines and their pyrido and pyrazino analogues as Ser/Thr kinase inhibitors” (Eur J Med Chem, 2012).

Biological target: Cyclin-dependent kinase 5/CDK5 activator 1 (Homo sapiens, UniProt Q00535)
Test: Inhibition of human recombinant GST-tagged CDK5/p25 expressed in Escherichia coli using histone H1 as substrate and [gamma32P]ATP after 30 mins by scintillation counting

Sequence of Cyclin-dependent kinase 5/CDK5 activator 1 (Q00535 whole entry): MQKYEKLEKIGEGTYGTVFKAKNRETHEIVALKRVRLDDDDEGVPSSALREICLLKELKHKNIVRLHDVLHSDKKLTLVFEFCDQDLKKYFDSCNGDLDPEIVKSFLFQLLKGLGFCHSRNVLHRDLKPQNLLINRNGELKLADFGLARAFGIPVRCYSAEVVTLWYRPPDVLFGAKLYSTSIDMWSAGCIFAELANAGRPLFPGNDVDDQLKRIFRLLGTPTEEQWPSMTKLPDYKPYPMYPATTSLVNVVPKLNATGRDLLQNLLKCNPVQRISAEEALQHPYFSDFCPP
Sequence of Cyclin-dependent kinase 5/CDK5 activator 1 (Q15078 whole entry, further chain): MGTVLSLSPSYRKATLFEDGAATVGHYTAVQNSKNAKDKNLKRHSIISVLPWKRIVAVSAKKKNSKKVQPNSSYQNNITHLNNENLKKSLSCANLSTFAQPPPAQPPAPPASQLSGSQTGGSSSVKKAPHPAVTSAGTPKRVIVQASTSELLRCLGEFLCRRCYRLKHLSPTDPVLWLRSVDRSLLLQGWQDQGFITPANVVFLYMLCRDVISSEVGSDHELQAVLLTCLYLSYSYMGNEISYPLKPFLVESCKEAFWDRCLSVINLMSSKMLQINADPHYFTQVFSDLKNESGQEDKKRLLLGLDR

Compound	IC50 [µM]
c1ccc(Nc2ncnc3c2sc2cccnc23)cc1	> 10
COc1ccc(Nc2ncnc3c2sc2cccnc23)cc1	> 10
COc1ccc(Nc2ncnc3c2sc2cccnc23)cc1OC	> 10
COc1cc(Nc2ncnc3c2sc2cccnc23)cc(OC)c1	> 10
COc1cc(Nc2ncnc3c2sc2cccnc23)cc(OC)c1OC	> 10
c1cnc2c(c1)sc1c(Nc3ccc4c(c3)OCO4)ncnc12	> 10
c1cnc2c(c1)sc1c(Nc3ccc4c(c3)OCCO4)ncnc12	> 10
Fc1cc(Br)ccc1Nc1ncnc2c1sc1cccnc12	> 10
O=[N+]([O-])c1cc(Nc2ncnc3c2sc2cccnc23)ccc1O	> 10
Nc1ncnc2c1sc1nccnc12	> 10
c1ccc(Nc2ncnc3c2sc2nccnc23)cc1	> 10
COc1ccc(Nc2ncnc3c2sc2nccnc23)cc1	> 10
COc1ccc(Nc2ncnc3c2sc2nccnc23)cc1OC	> 10
COc1cc(Nc2ncnc3c2sc2nccnc23)cc(OC)c1	> 10
COc1cc(Nc2ncnc3c2sc2nccnc23)cc(OC)c1OC	> 10
c1cnc2c(n1)sc1c(Nc3ccc4c(c3)OCO4)ncnc12	> 10
c1cnc2c(n1)sc1c(Nc3ccc4c(c3)OCCO4)ncnc12	> 10
Fc1cc(Br)ccc1Nc1ncnc2c1sc1nccnc12	> 10
O=[N+]([O-])c1cc(Nc2ncnc3c2sc2nccnc23)ccc1O	> 10
Nc1ncnc2c1sc1ncccc12	> 10

Biological target: Dual specificity tyrosine-phosphorylation-regulated kinase 1A (Rattus norvegicus, UniProt Q63470)
Test: Inhibition of rat recombinant GST-tagged DYRK1A expressed in Escherichia coli using KKISGRLSPIMTEQ as substrate and [gamma32P]ATP after 30 mins by scintillation counting
Method in brief: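 Rat DYRK1A, expressed in E. coli as a GST fusion and purified on glutathione-agarose. Blanks subtracted. Activity given as % of uninhibited maximum. DMSO dilution controls.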

Compound	IC50 [µM]
c1ccc(Nc2ncnc3c2sc2cccnc23)cc1	> 10
COc1ccc(Nc2ncnc3c2sc2cccnc23)cc1	> 10
COc1ccc(Nc2ncnc3c2sc2cccnc23)cc1OC	3.7
COc1cc(Nc2ncnc3c2sc2cccnc23)cc(OC)c1	> 10
COc1cc(Nc2ncnc3c2sc2cccnc23)cc(OC)c1OC	> 10
c1cnc2c(c1)sc1c(Nc3ccc4c(c3)OCO4)ncnc12	> 10
c1cnc2c(c1)sc1c(Nc3ccc4c(c3)OCCO4)ncnc12	> 10
Fc1cc(Br)ccc1Nc1ncnc2c1sc1cccnc12	7.3
O=[N+]([O-])c1cc(Nc2ncnc3c2sc2cccnc23)ccc1O	5.8
Nc1ncnc2c1sc1nccnc12	> 10
c1ccc(Nc2ncnc3c2sc2nccnc23)cc1	> 10
COc1ccc(Nc2ncnc3c2sc2nccnc23)cc1	> 10
COc1ccc(Nc2ncnc3c2sc2nccnc23)cc1OC	> 10
COc1cc(Nc2ncnc3c2sc2nccnc23)cc(OC)c1	> 10
COc1cc(Nc2ncnc3c2sc2nccnc23)cc(OC)c1OC	> 10
c1cnc2c(n1)sc1c(Nc3ccc4c(c3)OCO4)ncnc12	> 10
c1cnc2c(n1)sc1c(Nc3ccc4c(c3)OCCO4)ncnc12	> 10
Fc1cc(Br)ccc1Nc1ncnc2c1sc1nccnc12	> 10
O=[N+]([O-])c1cc(Nc2ncnc3c2sc2nccnc23)ccc1O	> 10
Nc1ncnc2c1sc1ncccc12	2.8

Biological target: Dual specificity protein kinase CLK1 (Homo sapiens, UniProt P49759)
Sequence (P49759 whole entry): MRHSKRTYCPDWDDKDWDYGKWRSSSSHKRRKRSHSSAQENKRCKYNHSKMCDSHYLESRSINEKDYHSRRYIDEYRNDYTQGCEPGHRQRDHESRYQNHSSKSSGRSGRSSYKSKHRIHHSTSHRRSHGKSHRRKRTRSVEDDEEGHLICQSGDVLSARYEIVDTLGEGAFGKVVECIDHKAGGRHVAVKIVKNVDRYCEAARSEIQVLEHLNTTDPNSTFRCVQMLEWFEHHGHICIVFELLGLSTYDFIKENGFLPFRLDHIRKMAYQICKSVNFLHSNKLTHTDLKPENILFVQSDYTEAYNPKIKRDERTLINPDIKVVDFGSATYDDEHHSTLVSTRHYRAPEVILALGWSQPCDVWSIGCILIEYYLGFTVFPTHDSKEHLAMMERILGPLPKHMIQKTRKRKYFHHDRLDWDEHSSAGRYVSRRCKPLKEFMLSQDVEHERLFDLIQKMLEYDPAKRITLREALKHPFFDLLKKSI
Test: Inhibition of human recombinant GST-tagged CLK1 expressed in Escherichia coli using GRSRSRSRSRSR as substrate and [gamma32P]ATP after 30 mins by scintillation counting

Compound	IC50 [µM]
c1ccc(Nc2ncnc3c2sc2cccnc23)cc1	> 10
COc1ccc(Nc2ncnc3c2sc2cccnc23)cc1	> 10
COc1ccc(Nc2ncnc3c2sc2cccnc23)cc1OC	> 10
COc1cc(Nc2ncnc3c2sc2cccnc23)cc(OC)c1	> 10
COc1cc(Nc2ncnc3c2sc2cccnc23)cc(OC)c1OC	> 10
c1cnc2c(c1)sc1c(Nc3ccc4c(c3)OCO4)ncnc12	> 10
c1cnc2c(c1)sc1c(Nc3ccc4c(c3)OCCO4)ncnc12	> 10
Fc1cc(Br)ccc1Nc1ncnc2c1sc1cccnc12	> 10
O=[N+]([O-])c1cc(Nc2ncnc3c2sc2cccnc23)ccc1O	> 10
Nc1ncnc2c1sc1ncccc12	0.68

Test system: not listed separately
Test: Inhibition of pig CK1delta/epsilon isolated from brain using RRKHAAIGpSAYSITA as substrate and [gamma32P]ATP after 30 mins by scintillation counting
Parameters: species or system Sus scrofa

Compound	IC50 [µM]
c1ccc(Nc2ncnc3c2sc2cccnc23)cc1	1.6
COc1ccc(Nc2ncnc3c2sc2cccnc23)cc1	> 10
COc1ccc(Nc2ncnc3c2sc2cccnc23)cc1OC	> 10
COc1cc(Nc2ncnc3c2sc2cccnc23)cc(OC)c1	> 10
COc1cc(Nc2ncnc3c2sc2cccnc23)cc(OC)c1OC	4.1
c1cnc2c(c1)sc1c(Nc3ccc4c(c3)OCO4)ncnc12	> 10
c1cnc2c(c1)sc1c(Nc3ccc4c(c3)OCCO4)ncnc12	> 10
Fc1cc(Br)ccc1Nc1ncnc2c1sc1cccnc12	11
O=[N+]([O-])c1cc(Nc2ncnc3c2sc2cccnc23)ccc1O	0.12
Nc1ncnc2c1sc1nccnc12	2.4
c1ccc(Nc2ncnc3c2sc2nccnc23)cc1	5
COc1ccc(Nc2ncnc3c2sc2nccnc23)cc1	> 10
COc1ccc(Nc2ncnc3c2sc2nccnc23)cc1OC	> 10
COc1cc(Nc2ncnc3c2sc2nccnc23)cc(OC)c1	7.8
COc1cc(Nc2ncnc3c2sc2nccnc23)cc(OC)c1OC	> 10
c1cnc2c(n1)sc1c(Nc3ccc4c(c3)OCO4)ncnc12	> 10
c1cnc2c(n1)sc1c(Nc3ccc4c(c3)OCCO4)ncnc12	> 10
Fc1cc(Br)ccc1Nc1ncnc2c1sc1nccnc12	> 10
O=[N+]([O-])c1cc(Nc2ncnc3c2sc2nccnc23)ccc1O	1.4
Nc1ncnc2c1sc1ncccc12	0.031

Biological target: Glycogen synthase kinase-3 (Sus scrofa, UniProt B2LUN4+I6LNT8)
Test: Inhibition of pig GSK3alpha/beta isolated from brain using YRRAAVPPSPSLSRHSSPHQpSEDEEE as substrate and [gamma32P]ATP after 30 mins by scintillation counting
Method in brief: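 Assay run at 30 °C in one of two buffers: buffer A (Tris-HCl pH 7.5 with MgCl2, EGTA, DTT, heparin) or buffer B (Mops pH 7.2 with beta-glycerophosphate, EGTA, MgCl2, DTT, vanadate). Peptide substrate. Blank values subtracted and activity expressed as % of maximal, uninhibited activity. Controls with matching DMSO dilutions.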

Compound	IC50 [µM]
c1ccc(Nc2ncnc3c2sc2cccnc23)cc1	> 10
COc1ccc(Nc2ncnc3c2sc2cccnc23)cc1	> 10
COc1ccc(Nc2ncnc3c2sc2cccnc23)cc1OC	> 10
COc1cc(Nc2ncnc3c2sc2cccnc23)cc(OC)c1	> 10
COc1cc(Nc2ncnc3c2sc2cccnc23)cc(OC)c1OC	> 10
c1cnc2c(c1)sc1c(Nc3ccc4c(c3)OCO4)ncnc12	> 10
c1cnc2c(c1)sc1c(Nc3ccc4c(c3)OCCO4)ncnc12	> 10
Fc1cc(Br)ccc1Nc1ncnc2c1sc1cccnc12	> 10
O=[N+]([O-])c1cc(Nc2ncnc3c2sc2cccnc23)ccc1O	> 10
Nc1ncnc2c1sc1nccnc12	> 10
c1ccc(Nc2ncnc3c2sc2nccnc23)cc1	> 10
COc1ccc(Nc2ncnc3c2sc2nccnc23)cc1	> 10
COc1ccc(Nc2ncnc3c2sc2nccnc23)cc1OC	> 10
COc1cc(Nc2ncnc3c2sc2nccnc23)cc(OC)c1	> 10
COc1cc(Nc2ncnc3c2sc2nccnc23)cc(OC)c1OC	> 10
c1cnc2c(n1)sc1c(Nc3ccc4c(c3)OCO4)ncnc12	> 10
c1cnc2c(n1)sc1c(Nc3ccc4c(c3)OCCO4)ncnc12	> 10
Fc1cc(Br)ccc1Nc1ncnc2c1sc1nccnc12	> 10
O=[N+]([O-])c1cc(Nc2ncnc3c2sc2nccnc23)ccc1O	> 10
Nc1ncnc2c1sc1ncccc12	> 10
